Assay outcomes deposited in PubChem BioAssay by several laboratories.
AHR act: AHR activators, primary screen, cell-based, luminescence, luciferase reporter, human. Aryl hydrocarbon receptor (Homo sapiens), P35869. AHR-responsive luciferase reporter cells. activation, % at 5 µM. 320,000 tested, 2.5% active. AID 2796, 2010; in the data active = activation above about 47%;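 note: 0% = vehicle wells and 100% = reference agonist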
SR-BI uptake up: activators of SR-BI mediated DiI-HDL uptake, primary screen, ldlA[mSR-BI] CHO cells, DiI fluorescence | 3 h; 100 = double the neutral-control signal | activation, % at 12.5 µM | 320,000 tested, 0.096% active | AID 504775, 2011;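 active = mean replicate activation of at least 60% and every replicate at or above 60%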;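 note: 0% = median plate neutral-control signal and 100% = twice that signal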
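Test system: SR-BI-overexpressing, LDLR-lacking CHO cells. Measured by: DiI fluorescence, bottom read. Medium: Ham's F12 with 0.5% BSA, HEPES 25 mM, pH 7.4. Timing: 3 h uptake period with compound, 37 °C.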
Lipid droplet: inhibitors of hepatocyte lipid droplet formation, primary screen, imaging, high-throughput imaging, BODIPY stain; AML12 mouse hepatocytes, oleate lipid droplets; inhibition, % at 6.5 µM; 240,000 tested, 0.4% active; AID 1656, 2009;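 active = lipid droplet intensity inhibited by at least 50%, with more than 500 cells counted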
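Test system: AML12 mouse liver cells; schedule: overnight exposure; technique: high-content imaging of BODIPY-stained droplets and DAPI nuclei; read-out: % inhibition of corrected integrated BODIPY droplet signal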
SR-BI DiI inh: inhibitors of SR-BI mediated HDL lipid uptake, primary screen, ldlA[mSR-BI] cells, fluorescence, single point. ldlA[mSR-BI] CHO cells, DiI-HDL uptake fluorescence, 3 h. inhibition, % at 12.5 µM. AID 488896, 2010. 320,000 tested, 0.96% active;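 active = mean replicate inhibition of at least 70% and a set share of replicates each scoring 70 or more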;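 note: 0% = median of neutral control wells and 100% = median of positive control wells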
Target sequence (Q61009 whole entry, looked up): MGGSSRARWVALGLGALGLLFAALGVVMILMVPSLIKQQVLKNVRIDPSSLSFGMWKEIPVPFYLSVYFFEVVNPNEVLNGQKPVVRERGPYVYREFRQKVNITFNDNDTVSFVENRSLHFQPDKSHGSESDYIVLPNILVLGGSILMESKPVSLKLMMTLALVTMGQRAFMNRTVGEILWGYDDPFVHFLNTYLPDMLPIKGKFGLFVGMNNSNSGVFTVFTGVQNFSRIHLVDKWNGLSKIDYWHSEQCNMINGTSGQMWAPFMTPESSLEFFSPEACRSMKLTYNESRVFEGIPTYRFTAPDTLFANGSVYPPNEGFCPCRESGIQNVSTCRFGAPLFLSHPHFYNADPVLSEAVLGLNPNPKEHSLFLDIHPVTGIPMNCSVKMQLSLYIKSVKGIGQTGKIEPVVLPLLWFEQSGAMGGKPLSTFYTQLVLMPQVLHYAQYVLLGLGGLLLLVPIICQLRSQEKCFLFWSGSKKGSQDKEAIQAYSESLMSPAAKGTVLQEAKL
SMARCA2 activ: SMARCA2 (BRM) function activators, primary screen, cell-based, luminescence, high throughput; MG213 cells, MMTV-luciferase reporter, dexamethasone, overnight; activation, % at 9.1 µM; 370,000 tested, 1% active; in the data active = activation above about 7.8%;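 note: 0% = vehicle wells and 100% = reference activator wells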
CR mimetic SO: reduction of superoxide in aged yeast, primary screen, HTS | S. cerevisiae aged cells, superoxide DHE fluorescence; stronger effect = lower value | superoxide response (% of plate mean), % at 10 µM | 330,000 tested, 0.18% active | AID 2690, 2010;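 active = superoxide response under a set limit, about three screen SD below normal, cut at about 65% in these data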;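 note: yeast aged for seven days with compound at 30 °C before DHE staining; 100% = average MFI of all compound-treated wells on the plate with controls excluded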
An asterisk follows results filed as active; nt = no result shown. This is a sample that favours compounds with a hit; in the whole collection about 4.3% have one here.

SMILES	AHR act	SR-BI uptake up	Lipid droplet	SR-BI DiI inh	SMARCA2 activ	CR mimetic SO
O=C(CN1CCc2onc(-c3ccc(-n4cc(COc5ccc([N+](=O)[O-])cc5)nn4)cc3)c2C1=O)N1CCOCC1	nt	nt	nt	nt	-3.9	nt
Cc1cc(C(=O)NCCc2ccccc2)ccc1[N+](=O)[O-]	-0.2	-11.7	-4.2	11.7	6.2	104.8
COc1cc(/C=N/Nc2ccccc2[N+](=O)[O-])cc(OC)c1O	14.6	-78.5	2.6	78.5*	2.5	116.8
Nc1nc(-c2c[nH]c3ccccc23)cs1	57.8*	-11.6	1.2	11.6	3.8	122.6
CCOC(=O)c1c(S(=O)(=O)Nc2ccc(C)cn2)c(C)n(C)c1C	0.3	20.5	0.1	-20.5	7.9*	75.3
COC(=O)c1ccc(/C=N/Nc2nc3ccccc3[nH]2)cc1	48.1*	-33.8	9.7	33.8	6.8	98.0
COc1ccc(N=Cc2oc3ccc4ccccc4c3c2O)cc1	57.9*	-2.3	23.6	2.3	2.5	102.6
Nc1ccn([C@@H]2O[C@H](C(=O)N[C@H](Cc3ccccc3)C(=O)NCC(F)(F)F)[C@@H](O)[C@H]2O)c(=O)n1	nt	nt	nt	nt	0.4	nt
Cc1ccc2c(c1)C1CS(=O)(=O)N(C3CCCC3)C(=O)N1C2 (configuration not stated)	nt	nt	nt	nt	4.8	nt
CC(=O)n1c2c(c3ccccc31)OC(N)=C(C#N)C2c1cccc(Cl)c1Cl (configuration not stated)	48.5*	-23.7	0.0	23.7	-1.1	132.9
O=C(NCc1ccccc1)N1CCN(Cc2nc3ccccc3c(=O)[nH]2)CC1	nt	nt	nt	nt	-0.1	nt
COC(=O)C1CN(C(=O)COc2ccc(Cl)cc2Cl)c2ccccc2O1 (configuration not stated)	1.0	6.1	3.9	-6.1	2.4	78.1
COc1ccccc1NS(=O)(=O)c1cccc(-n2c(O)c(C=Nc3ccccc3C(=O)O)c3ccccc3c2=O)c1	-2.5	-34.4	51.6*	34.4	-0.5	105.0
C=CCc1cccc(/C=N/NC(=O)CNc2ccccc2OC)c1O	61.2*	-17.0	4.4	17.0	0.5	111.2
Cc1ccccc1Cn1cc(COC(=O)NCC(C)C)nn1	nt	nt	nt	nt	-0.3	nt
COc1ccc(Nc2nc(-c3ccccc3)nc3ccccc23)c(OC)c1	27.7	-76.1	1.6	76.1*	0.2	122.8
COc1ccc(-c2noc(C3CCCN(C(=O)NC4CCC(C)CC4)C3)n2)cc1 (configuration not stated)	nt	nt	nt	nt	0.8	nt
N#C/C(=C\c1ccc(N2CCOCC2)o1)c1nc2ccccc2[nH]1	18.5	-14.7	nt	14.7	6.6	110.3
C=CCc1c(C)nc(-c2ccccc2)nc1N/N=C/c1ccncc1	61.4*	-69.5	7.9	69.5	-2.7	104.9
Cn1ccsc1=NC(=O)c1ccc(S(C)(=O)=O)cc1	-1.8	5.6	-3.5	-5.6	1.3	102.9
COc1ccc(OC)c(CN2C(=O)CSCC2(C)c2nnnn2C2CCCC2)c1 (configuration not stated)	nt	nt	nt	nt	-0.9	nt
Cc1ccc(NC(=O)OCCCN2C(=O)CCC23CCC(C)CC3)cc1C (configuration not stated)	nt	nt	nt	nt	-4.0	nt
COC(=O)[C@]12C[C@H](CC(=O)N3CCCC3)C(=O)N(Cc3ccccc3)C1=C[C@H](C(C)C)O[C@@H]2C1CC1	nt	nt	nt	nt	6.7	nt
CCOc1ccc(NC(=O)CN(C)C(=O)c2c(C)nn(-c3ccc(F)cc3)c2Cl)cc1OCC	3.7	-82.9	nt	83.0*	2.1	92.4
C/C(=N/NC(=O)c1ccncc1)c1ccc(NC(=O)c2ccccc2)cc1	nt	-8.7	0.1	8.7	-1.6	103.1
SMILES	AHR act	SR-BI uptake up	Lipid droplet	SR-BI DiI inh	SMARCA2 activ	CR mimetic SO
O=C1N=c2ccccc2=C1c1sc(=S)n(NC(=O)c2ccccc2)c1O	18.2	26.7	13.2	-26.7	-0.5	89.2
CCOc1cc(/C=N/NC(=O)c2ccc(N(C)S(=O)(=O)c3ccccc3)cc2)ccc1OC	22.9	-72.8	nt	72.8*	0.4	116.2
O=C(CSc1nnc(-c2ccncc2)n1Cc1ccco1)Nc1nc(-c2ccccc2)cs1	47.7*	-49.2	19.2	49.2	-3.0	96.9
Brc1ccc(Oc2nsnc2N2CCOCC2)cc1	55.9*	-37.4	nt	37.4	3.4	96.7
COC(=O)C1=C(C)N(C)C(=NCc2cccc(C(F)(F)F)c2)NC1c1ccccc1 (configuration not stated)	nt	nt	nt	nt	-1.4	nt
COc1ccc(-c2cn3cccnc3n2)cc1NC(=O)C(C)C	49.4*	4.5	-7.8	-4.5	-2.2	101.7
CCOC(=O)Cc1csc(NC(=O)c2csc(C)c2)n1	-0.5	-14.4	-4.6	14.4	-2.3	113.0
O=C(CSc1nc2ccccc2c(=O)n1-c1ccc(Cl)cc1)NNC(=S)Nc1ccccc1	nt	nt	nt	nt	3.5	nt
CCCc1nc2ccc(NC(=O)NCCC(=O)OCC)cc2c(=O)n1Cc1ccc(Cl)cc1	-1.0	-71.6	-1.2	71.6*	-3.7	104.7
CCOC(=O)NC[C@@]1(C(=O)OC)CC(=O)N(C)[C@@H]1c1ccccc1	nt	nt	nt	nt	-0.7	nt
Cc1cc2n(n1)SC(Nc1cccc3ccccc13)N2 (configuration not stated)	53.2*	-17.1	7.8	17.1	1.6	95.2
CNc1nc(N)c([N+](=O)[O-])c(Nc2cccc(F)c2)n1	15.7	-9.2	-10.0	9.2	-1.0	126.0
CCOC(=O)c1ccc(-c2ccc3c(c2)CCC3)nc1C	0.9	-4.3	nt	4.3	7.9*	101.7
CC(=O)NNC(=O)c1cc2c3ccccc3n(C)c2s1	74.6*	-1.0	19.2	1.0	-3.9	106.7
C=CCn1c(SCC(=O)O)nnc1-c1ccco1	nt	nt	nt	nt	-1.5	nt
COc1cccc(C(=O)Nc2cc(C(F)(F)F)ccc2Cl)c1	59.5*	-43.8	nt	43.8	1.7	93.7
CCOC(=O)c1c(S(=O)(=O)Nc2ccc(C)c(F)c2)c(C)n(C)c1C	0.4	0.7	0.0	-0.7	-0.4	98.0
CCOC(=O)[C@@H]1[C@H]2COc3cc(OC)ccc3[C@@H]2N2C(=O)N(c3cccc(F)c3)C(=O)[C@@]12C	50.5*	11.9	-12.4	-11.9	2.5	105.3
CC(C)C[C@@H]1COc2cccc(N3CCCC3)c2S(=O)(=O)N1	nt	nt	nt	nt	-3.3	nt
CCCc1ccc(OCc2ccc(C(=O)Nc3cccc(C)n3)o2)c(OC)c1	59.8*	-3.0	nt	3.0	-1.7	98.8
COc1cccc(Nc2nc(NCCO)nc(N3CCCC3)n2)c1	48.0*	-1.3	nt	1.3	0.7	95.1
Nc1nc(SCc2ccccc2)n[nH]1	-0.5	21.0	-12.2	-21.0	1.4	115.3
CCOc1ccccc1NC(=O)NCc1cccnc1	83.7*	-1.7	9.3	1.7	1.6	81.8
COC(=O)[C@]12C[C@H](CC(=O)NCc3cccs3)C(=O)N(Cc3ccc4c(c3)OCO4)C1=C[C@H](C(C)(C)C)O[C@@H]2C	nt	nt	nt	nt	-7.9	nt
